# Results taken from PMC12690059 (Dose-Response, 2025).
# Read-outs that look alike come from different tables or passages of the source.
# Experiments:
# [1] = test system: Nrf2/HO-1 and Casp-3 pathways; assay: In vivo mechanistic validation using pathway inhibitors; parameters: species or system Sprague-Dawley (SD) rats; settings: for Effect on P.indicus-induced reduction in serum cTn-T: ML385 30 mg/kg or Z-DEVD-FMK 1 mg/kg i.p. before P. indicus 54 mg/kg + ISO; for Intrinsic cardiotoxicity of inhibitor: control experiments
# Procedure, shortened: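 Rats (n = 8/group) received the test extract at 54 mg/kg p.o. on days 1-14 and ISO 85 mg/kg s.c. on days 7-14. An Nrf2 inhibitor (30 mg/kg) or a caspase-3 inhibitor (1 mg/kg) was given i.p. 30 min before each gavage; an ISO + vehicle group was included. Inhibition was checked by myocardial HO-1/cleaved caspase-3 western blot. Myocardial SOD and MDA (homogenate, ELISA) and serum cTn-T were measured.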
# [2] = type: in vivo, Sprague-Dawley rats
# Procedure, shortened: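 Healthy SD rats (n = 6) received a single oral dose of extract at 54 mg/kg. Tail-vein blood (0.3 mL) was taken at 0, 0.25, 0.5, 1, 2, 4, 8, 12 and 24 h; plasma was stored at −80°C. Marker compounds were measured by validated HPLC-DAD (C18, 35°C, 0.1% formic acid water/methanol gradient).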
# HO-1 = assay: Western blot of myocardial HO-1; type: in vivo, Sprague-Dawley (SD) rats; settings: propranolol 30 mg/kg oral 14 days; ISO rats; Control = 1.00
# Nrf2 = assay: Western blot of myocardial Nrf2; type: in vivo, Sprague-Dawley (SD) rats; settings: propranolol 30 mg/kg oral 14 days; ISO rats; Control = 1.00
# Bax = assay: Western blot of myocardial Bax; type: in vivo, Sprague-Dawley (SD) rats; settings: propranolol 30 mg/kg oral 14 days; ISO rats; Control = 1.00
# Cleaved caspase-3 = assay: Western blot of myocardial cleaved caspase-3; type: in vivo, Sprague-Dawley (SD) rats; settings: propranolol 30 mg/kg oral 14 days; ISO rats; Control = 1.00
# [3] = test system: ISO-induced myocardial ischemia; assay: Cardiac index; type: in vivo, Sprague-Dawley (SD) rats; settings: propranolol 30 mg/kg oral 14 days; vs ISO
# Procedure, shortened: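 Male SD rats (200 ± 20 g, n = 10/group) received oral gavage daily for 14 days, with ISO 85 mg/kg s.c. on days 7-14, 30 min post-gavage. After ECG, hearts were excised, rinsed in pre-cooled saline, blotted dry and weighed. Cardiac index = heart weight/body weight, in mg/g.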
# [4] = test system: ISO-induced myocardial ischemia; assay: ECG monitoring; type: in vivo, Sprague-Dawley (SD) rats; settings: propranolol 30 mg/kg oral 14 days
# Procedure, shortened: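 Male SD rats (n = 10/group) were dosed orally for 14 days, with ISO 85 mg/kg s.c. on days 7-14. Twenty-four hours after the last ISO, rats were anesthetized with 2% pentobarbital sodium (30 mg/kg i.p.) and fixed supine. Lead II ECG was recorded for 60 min for ST-segment and T-wave changes, QRS duration and VPB incidence.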
# [5] = test system: ISO-induced myocardial ischemia; assay: H&E histopathological score of myocardial tissue; type: in vivo, Sprague-Dawley (SD) rats; settings: propranolol 30 mg/kg oral 14 days; ISO rats
# Procedure, shortened: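 ISO model: SD rats, 14-day oral pretreatment, ISO 85 mg/kg s.c. on days 7-14. Hearts were fixed in 4% paraformaldehyde for 24 h, paraffin-embedded and cut at 4 μm. Sections were H&E-stained and examined by light microscopy for myocardial damage. Final scores were consensus evaluations.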
# Bcl-2 = assay: Western blot of myocardial Bcl-2; type: in vivo, Sprague-Dawley (SD) rats; settings: propranolol 30 mg/kg oral 14 days; ISO rats; Control = 1.00
# [6] = test system: ISO-induced myocardial ischemia; assay: Masson's trichrome staining, myocardial fibrotic area; type: in vivo, Sprague-Dawley (SD) rats; settings: propranolol 30 mg/kg oral 14 days; ISO rats
# Procedure, shortened: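 ISO model: SD rats, 14-day oral pretreatment, ISO 85 mg/kg s.c. on days 7-14. Paraffin heart sections (4 μm) were deparaffinized and stained with Weigert's iron hematoxylin, then Biebrich scarlet-acid fuchsin, phosphomolybdic-phosphotungstic acid and aniline blue; collagen stains blue. Images were taken at 200x. Fibrosis was expressed as collagen-positive area as a percentage of total myocardial area.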
# [7] = Sprague-Dawley, rat, plasma, po, 54 mg/kg
# [8] = rat plasma, single oral P. indicus extract 54 mg/kg, n = 6
smiles,measurement,setting,value
Cc1ccccc1C(=O)N1CCc2cc(-c3nc(NC(=O)Cc4ccc5c(c4)OCO5)sc3C)ccc21 [ML385],"Effect on P.indicus's antioxidant effect (SOD activity, MDA content)",[1]; ML385 30 mg/kg i.p. before P. indicus 54 mg/kg + ISO,nullified P.indicus’s antioxidant effect
same,Effect on P.indicus-induced reduction in serum cTn-T,[1],attenuated the P.indicus-induced reduction in serum cTn-T
same,Intrinsic cardiotoxicity of inhibitor,[1],ruled out intrinsic cardiotoxicity
CCCCC/C=C\C/C=C\CCCCCCCC(=O)O [Linoleic acid],AUC(0-t),[2]; [7],7210 ± 950 ng·h/mL
same,Cmax,[2]; [7],2450 ± 300 ng/mL
same,Tmax,[2]; [7],0.25 ± 0.08 h
same,half-life,[2]; [7],1.8 ± 0.2 h
O=c1c(O[C@@H]2O[C@H](CO)[C@@H](O)[C@H](O)[C@H]2O)c(-c2ccc(O)c(O)c2)oc2cc(O)cc(O)c12 [Quercetin-3-O-glucoside],AUC(0-t),[2]; [7],5950 ± 720 ng·h/mL
same,Cmax,[2]; [7],1280 ± 150 ng/mL
same,half-life,[2]; [7],3.2 ± 0.4 h
same,Tmax,[2]; [8],0.50 ± 0.12 h
CC(C)NCC(O)COc1cccc2ccccc12 (stereo not drawn) [propranolol],Relative expression of protein HO-1,HO-1,3.80 ± 0.64
same,Relative expression of protein Nrf2,Nrf2,2.55 ± 0.21
same,Relative expression of protein Bax,Bax,1.74 ± 0.36
same,Relative expression of protein Cleaved caspase-3,Cleaved caspase-3,2.48 ± 0.63
same,ISO-induced increase of cardiac index (heart weight/body weight ratio),[3],significantly attenuated
same,ST-segment elevation,[4]; ISO 85 mg/kg s.c. days 7-14,0.024 ± 0.033 mV
same,QRS duration,[4]; ISO rats,0.041 ± 0.002 s
same,Ventricular premature beats (VPBs),[4]; ISO rats,1.2 ± 0.3 beats/60 min
same,Pathological score (H&E) vs ISO group,[5],significantly lower
same,Relative expression of protein Bcl-2,Bcl-2,0.63 ± 0.08
same,Fibrotic area (Masson's trichrome),[6],11.2 ± 2.1%
COc1cc(/C=C/C(=O)O)ccc1O [Ferulic acid],AUC0-24h,[2]; [8],3420 ± 510 ng·h/mL
same,Cmax,[2]; [8],850 ± 110 ng/mL
same,Tmax,[2]; [8],0.52 ± 0.15 h
same,t1/2,[2]; [8],2.8 ± 0.3 h
COC(=O)CC[C@H](NC(=O)[C@H](CC(=O)OC)NC(=O)OCc1ccccc1)C(=O)N[C@H](C(=O)N[C@@H](CC(=O)OC)C(=O)CF)C(C)C [Z-DEVD-FMK],Effect on P.indicus-induced reduction in serum cTn-T,[1],attenuated the P.indicus-induced reduction in serum cTn-T
same,Effect on P.indicus suppression of cleaved caspase-3 (western blot),[1]; Z-DEVD-FMK 1 mg/kg i.p. 30 min before each P. indicus gavage (54 mg/kg) + ISO,reversed the suppression of cleaved caspase-3
same,Effect on P.indicus's anti-apoptotic action,[1]; Z-DEVD-FMK 1 mg/kg i.p. before P. indicus 54 mg/kg + ISO,selectively blocked its anti-apoptotic action
same,Intrinsic cardiotoxicity of inhibitor,[1],ruled out intrinsic cardiotoxicity
